What was measured:
BxPC-3 xenografts = assay: Antitumor efficacy study in mice bearing BxPC-3 xenografts; assay type: in vivo; settings: iv 10 mg/kg gemcitabine equivalent on days 0, 3, 7, 10
Summary of the method: (§1)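 Female athymic nude mice (nu/nu, 5–6 weeks) received subcutaneous BxPC-3 cells (2 × 10^6 in matrigel/RPMI) in each flank. At 50–100 mm3, mice were randomized to untreated, free parent drug in PBS, or micellar prodrug groups (4 per group). Dosing was iv 10 mg/kg parent-drug equivalent on days 0, 3, 7 and 10. Tumor volume was measured by caliper as 1/2 × length × width², and body weight was tracked. Groups were compared by t-test.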

[1] = In vitro release study by dialysis method; assay type: physicochemical
Summary of the method: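 Micelles, free parent drug, or free prodrug were placed in a 20 kDa MWCO dialysis cassette against 500 mL PBS (20 mM, pH 7.4) at 37 °C. The sink was refreshed at each sampling. Free prodrug was taken from a 6 mM Tween 80/ethanol (1:4) stock and diluted in HEPES saline to a final 100 μM. Cassette contents were sampled over time and quantified by HPLC. Ct/C0 = e^–kt was fitted by nonlinear regression, and t1/2 = 0.693/k.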

[2] = tested on: human pancreatic cancer BxPC-3 cells; assay: Cell proliferation assay; assay type: cell-based; settings: BXPC-3, 72 h
Summary of the method: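 BxPC-3 cells were grown in RPMI with 10% FBS and penicillin/streptomycin at 37 °C under 5% CO2, then seeded in 96-well plates. Stocks were 1 mM (parent drug in PBS, prodrug in DMSO). Cells were exposed to 10–150 nM free or micellar test compound for 72 h. They were then fixed with 1% glutaraldehyde, stained with 0.1% crystal violet and dissolved in 10% acetic acid, with absorbance read at 595 nm. Viability was expressed as % of untreated wells.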

[3] = tested on: tumor cells with wild-type hENT1 and deoxycytidine kinase; settings: cell culture, tumor cells with wild-type hENT1 and deoxycytidine kinase ref 36; cited from earlier work
[4] = tested on: cytidine deaminase and cathepsin B; assay type: in vitro ADME, human; settings: by 1 h; cathepsin B 5 U/mL, cytidine deaminase 15 μg/mL, pH 6.5, 37 °C
[5] = Pharmacokinetic study in mice bearing BxPC-3 xenografts; assay type: in vivo
Summary of the method: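 Female nude mice carried BxPC-3 subcutaneous xenografts of 100–300 mm3 (3 per group). Mice received iv 25 mg/kg parent-drug equivalent as free drug in PBS, free prodrug in Tween 80/ethanol:PBS (1:4), or micelles. Retro-orbital blood was taken at 3–90 min. Samples were quenched with acetic acid, precipitated with acetonitrile, and analyzed by HPLC with internal standards for prodrug, parent and deaminated metabolite. t1/2, CLT and Vd,ss came from noncompartmental analysis.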

[6] = Body weight of treated mice in the efficacy study; assay type: in vivo; settings: iv 10 mg/kg gemcitabine equivalent twice weekly for 2 weeks
Summary of the method: as §1

[7] = female, athymic nude (nu/nu), mouse, plasma, iv, 25 mg/kg

Nc1ccn([C@@H]2O[C@H](CO)[C@@H](O)C2(F)F)c(=O)n1 [gemcitabine, 2′,2′-difluorocytidine]
effect on tumor growth (BxPC-3 xenografts): unable to arrest the tumor growth | release half-life (t1/2,release) ([1]; dialysis): about 15 min | t1/2,release ([1]; dialysis 20 kDa MWCO, PBS pH 7.4, 37 °C, 0.693/k): 14.4 min | release rate constant ([1]; dialysis 20 kDa MWCO, PBS pH 7.4, 37 °C, free GemC18 in Tween 80/ethanol): 2.920 h^–1 | EC50 [2]: 25 nM | EC50 [3]: low nanomolar range | conversion to dFdU [4]: 80% | AUC [5, 7]: 18.8 µM·h | Vd [5, 7]: 1.06 ± 0.132 L/kg | CLT of gemcitabine ([5]; plasma gemcitabine, iv 25 mg/kg, mice): 84.0 ± 4.0 mL/min/kg | body weight / overt toxicity [6]: no overt toxicity

— PMC3993932 (Molecular Pharmaceutics, 2014)
